In brackets after ≈: the same amount, converted by molar mass.
Assays:
Assay type in all cases: functional
Mammaliicoccus sciuri [1] = experiment: Antimicrobial activity against methicillin-resistant coagulase-negative Staphylococcus sciuri after 24 hrs by broth microdilution method
Procedure, shortened: (§1)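 Clinical isolates came from blood, body fluids, genital secretions, pus or sputum, identified conventionally or by Vitek. MICs were run by CLSI M7-A6 broth microdilution in Mueller-Hinton broth with 5 × 10^5 CFU/ml inoculum. Agents were twofold serially diluted, starting from 10% DMSO. Drug-free and uninoculated controls were included. Plates were incubated aerobically at 37°C for 24 h; MIC is the lowest concentration giving no visible growth.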

Mammaliicoccus sciuri [2] = experiment: Antimicrobial activity against methicillin-resistant coagulase-negative Staphylococcus sciuri assessed as susceptible isolates after 24 hrs by broth microdilution method
[3] = tested on: Staphylococcus epidermidis; experiment: Antimicrobial activity against methicillin-resistant coagulase-negative Staphylococcus epidermidis after 24 hrs by broth microdilution method; procedure, shortened: as §1
Staphylococcus simulans [4] = experiment: Antimicrobial activity against methicillin-resistant coagulase-negative Staphylococcus simulans assessed as susceptible isolates after 24 hrs by broth microdilution method
Staphylococcus simulans [5] = experiment: Antimicrobial activity against methicillin-susceptible coagulase-negative Staphylococcus simulans assessed as resistant isolates after 24 hrs by broth microdilution method
Staphylococcus hominis [6] = experiment: Antimicrobial activity against methicillin-susceptible coagulase-negative Staphylococcus hominis assessed as intermediate resistant isolates after 24 hrs by broth microdilution method; settings: pooled result: one value given for 5 cell lines, strains, targets or settings
Mammaliicoccus sciuri [7] = experiment: Bactericidal activity against methicillin-susceptible coagulase-negative Staphylococcus sciuri after 24 hrs by plate counting method
Procedure, shortened: (§2)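 Clinical staphylococcal isolates from patient body fluids, blood, genital secretions, pus or sputum; species by conventional methods or Vitek. Twofold dilutions in Mueller-Hinton broth, inoculum 5 × 10^5 CFU/ml, 37°C aerobic 24 h (CLSI M7-A6 microdilution). About 100 μl from each well without visible growth spread on MHA; 37°C 24 h. MBC = lowest concentration giving no growth on agar.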

[8] = tested on: Staphylococcus epidermidis; experiment: Antimicrobial activity against methicillin-resistant coagulase-negative Staphylococcus epidermidis assessed as susceptible isolates after 24 hrs by broth microdilution method
Mammaliicoccus sciuri [9] = experiment: Antimicrobial activity against methicillin-susceptible coagulase-negative Staphylococcus sciuri after 24 hrs by broth microdilution method; procedure, shortened: as §1
Staphylococcus aureus [10] = experiment: Antimicrobial activity against methicillin-susceptible Staphylococcus aureus assessed as susceptible isolates after 24 hrs by broth microdilution method
Staphylococcus hominis [11] = experiment: Antimicrobial activity against methicillin-resistant coagulase-negative Staphylococcus hominis after 24 hrs by broth microdilution method; procedure, shortened: as §1
Staphylococcus aureus [12] = experiment: Antimicrobial activity against methicillin-susceptible Staphylococcus aureus assessed as intermediate resistant isolates after 24 hrs by broth microdilution method
Staphylococcus simulans [13] = experiment: Antimicrobial activity against methicillin-resistant coagulase-negative Staphylococcus simulans assessed as intermediate resistant isolates after 24 hrs by broth microdilution method
Staphylococcus hominis [14] = experiment: Antimicrobial activity against methicillin-resistant coagulase-negative Staphylococcus hominis assessed as susceptible isolates after 24 hrs by broth microdilution method
[15] = tested on: Staphylococcus haemolyticus; experiment: Antimicrobial activity against methicillin-susceptible coagulase-negative Staphylococcus haemolyticus assessed as susceptible isolates after 24 hrs by broth microdilution method
[16] = tested on: Staphylococcus haemolyticus; experiment: Antimicrobial activity against methicillin-susceptible coagulase-negative Staphylococcus haemolyticus after 24 hrs by broth microdilution method; procedure, shortened: as §1
[17] = tested on: Staphylococcus epidermidis; experiment: Antimicrobial activity against methicillin-resistant coagulase-negative Staphylococcus epidermidis assessed as resistant isolates after 24 hrs by broth microdilution method
Mammaliicoccus sciuri [18] = experiment: Antimicrobial activity against methicillin-resistant coagulase-negative Staphylococcus sciuri assessed as resistant isolates after 24 hrs by broth microdilution method
Mammaliicoccus sciuri [19] = experiment: Antimicrobial activity against methicillin-susceptible coagulase-negative Staphylococcus sciuri assessed as susceptible isolates after 24 hrs by broth microdilution method
Procedure, shortened: (§3)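 Clinical isolates from blood, body fluids, pus, sputum or genital secretions, identified conventionally or by Vitek, were tested alongside ATCC 29213 and ATCC 12228 controls. CLSI M7-A6 broth microdilution in Mueller-Hinton broth used twofold dilutions from a 10% DMSO solution and 5 × 10^5 CFU/ml inoculum. Drug-free and uninoculated wells served as controls; incubation was aerobic at 37°C for 24 h. MIC was the lowest concentration with no visible growth.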

Staphylococcus hominis [20] = experiment: Antimicrobial activity against methicillin-susceptible coagulase-negative Staphylococcus hominis assessed as susceptible isolates after 24 hrs by broth microdilution method
Staphylococcus hominis [21] = experiment: Bactericidal activity against methicillin-susceptible coagulase-negative Staphylococcus hominis after 24 hrs by plate counting method; procedure, shortened: as §2
Staphylococcus aureus [22] = experiment: Antimicrobial activity against methicillin-resistant Staphylococcus aureus assessed as resistant isolates after 24 hrs by broth microdilution method
Staphylococcus simulans [23] = experiment: Antimicrobial activity against methicillin-susceptible coagulase-negative Staphylococcus simulans after 24 hrs by broth microdilution method; procedure, shortened: as §1
[24] = tested on: Staphylococcus haemolyticus; experiment: Bactericidal activity against methicillin-resistant coagulase-negative Staphylococcus haemolyticus after 24 hrs by plate counting method
[25] = tested on: Staphylococcus epidermidis; experiment: Bactericidal activity against methicillin-susceptible coagulase-negative Staphylococcus epidermidis after 24 hrs by plate counting method; procedure, shortened: as §2
Staphylococcus aureus [26] = experiment: Antimicrobial activity against methicillin-resistant Staphylococcus aureus assessed as susceptible isolates after 24 hrs by broth microdilution method
Staphylococcus aureus [27] = experiment: Antimicrobial activity against methicillin-resistant Staphylococcus aureus assessed as intermediate resistant isolates after 24 hrs by broth microdilution method
Staphylococcus aureus [28] = experiment: Antimicrobial activity against methicillin-susceptible Staphylococcus aureus assessed as resistant isolates after 24 hrs by broth microdilution method
[29] = tested on: Staphylococcus haemolyticus; experiment: Antimicrobial activity against methicillin-resistant coagulase-negative Staphylococcus haemolyticus assessed as intermediate resistant isolates after 24 hrs by broth microdilution method
Staphylococcus aureus [30] = experiment: Antimicrobial activity against methicillin-susceptible Staphylococcus aureus after 24 hrs by broth microdilution method; procedure, shortened: as §1
Staphylococcus aureus [31] = experiment: Bactericidal activity against methicillin-susceptible Staphylococcus aureus after 24 hrs by plate counting method; procedure, shortened: as §2
[32] = tested on: Staphylococcus epidermidis; experiment: Antimicrobial activity against methicillin-susceptible coagulase-negative Staphylococcus epidermidis assessed as susceptible isolates after 24 hrs by broth microdilution method
[33] = tested on: Staphylococcus haemolyticus; experiment: Antimicrobial activity against methicillin-resistant coagulase-negative Staphylococcus haemolyticus after 24 hrs by broth microdilution method; procedure, shortened: as §1
Mammaliicoccus sciuri [34] = experiment: Antimicrobial activity against methicillin-susceptible coagulase-negative Staphylococcus sciuri assessed as resistant isolates after 24 hrs by broth microdilution method
[35] = tested on: Staphylococcus epidermidis; experiment: Bactericidal activity against methicillin-resistant coagulase-negative Staphylococcus epidermidis after 24 hrs by plate counting method
Staphylococcus simulans [36] = experiment: Antimicrobial activity against methicillin-susceptible coagulase-negative Staphylococcus simulans assessed as susceptible isolates after 24 hrs by broth microdilution method; procedure, shortened: as §3
[37] = Staphylococcus epidermidis, 24 h

With `CC[C@H]1OC(=O)[C@H](C)[C@@H](O[C@H]2C[C@@](C)(OC)[C@@H](O)[C@H](C)O2)[C@H](C)[C@@H](O[C@@H]2O[C@H](C)C[C@H](N(C)C)[C@H]2O)[C@](C)(O)C[C@@H](C)C(=O)[C@H](C)[C@@H](O)[C@]1(C)O` [ERYTHROMYCIN] the MIC50 (Mammaliicoccus sciuri [1]) was 16 µg/mL (≈ 21.8 µM), the MIC90 (Mammaliicoccus sciuri [1]) was 32 µg/mL (≈ 43.6 µM) and the Activity (Mammaliicoccus sciuri [2]) was 15%. For the same molecule, the MIC50 [3] was 16 µg/mL (≈ 21.8 µM), the MIC90 [3] was 32 µg/mL (≈ 43.6 µM) and the Activity (Staphylococcus simulans [4]) was 15%. For the same molecule, the Activity (Staphylococcus simulans [5]) was 27%, the Activity (Staphylococcus hominis [6]) was 23% and the MBC50 (Mammaliicoccus sciuri [7]) was 2 µg/mL (≈ 2.73 µM). The MBC (Mammaliicoccus sciuri [7]; Mammaliicoccus sciuri, 24 h) was 1 µg/mL (≈ 1.36 µM), the Activity [8] was 11% and the MIC (Mammaliicoccus sciuri [9]) was 0.5 µg/mL (≈ 0.681 µM). The MIC50 (Mammaliicoccus sciuri [9]) was 0.5 µg/mL (≈ 0.681 µM), the MIC90 (Mammaliicoccus sciuri [9]) was 16 µg/mL (≈ 21.8 µM) and the Activity (Staphylococcus aureus [10]) was 56%. It also gave an MIC50 (Staphylococcus hominis [11]) of 16 µg/mL (≈ 21.8 µM), an MIC90 (Staphylococcus hominis [11]) of 32 µg/mL (≈ 43.6 µM) and an Activity (Staphylococcus aureus [12]) of 4%. For the same molecule, the Activity (Staphylococcus simulans [13]) was 15%, the Activity (Staphylococcus hominis [14]) was 11% and the Activity [15] was 50%. It also gave an MIC [16] of 0.5 µg/mL (≈ 0.681 µM), an MIC50 [16] of 0.5 µg/mL (≈ 0.681 µM) and an MIC90 [16] of 16 µg/mL (≈ 21.8 µM). For the same molecule, the Activity [17] was 74%, the Activity (Mammaliicoccus sciuri [18]) was 74% and the Activity (Mammaliicoccus sciuri [19]) was 50%. The Activity (Staphylococcus hominis [20]) was 50%, the MBC50 (Staphylococcus hominis [21]) was 2 µg/mL (≈ 2.73 µM) and the MBC (Staphylococcus hominis [21]; Staphylococcus hominis, 24 h) was 1 µg/mL (≈ 1.36 µM). It also gave an Activity (Staphylococcus aureus [22]) of 100%, an MIC (Staphylococcus simulans [23]) of 0.5 µg/mL (≈ 0.681 µM) and an MIC50 (Staphylococcus simulans [23]) of 0.5 µg/mL (≈ 0.681 µM). The MIC90 (Staphylococcus simulans [23]) was 16 µg/mL (≈ 21.8 µM), the MBC50 [24] was 32 µg/mL (≈ 43.6 µM) and the MBC ([24]; Staphylococcus haemolyticus, 24 h) was 1 µg/mL (≈ 1.36 µM). The MBC50 [25] was 2 µg/mL (≈ 2.73 µM), the MBC [25, 37] was 1 µg/mL (≈ 1.36 µM) and the Activity (Staphylococcus aureus [26]) was 0%. For the same molecule, the Activity (Staphylococcus aureus [27]) was 0%, the Activity (Staphylococcus aureus [28]) was 40% and the Activity [29] was 15%. The MIC (Staphylococcus aureus [30]) was 0.5 µg/mL (≈ 0.681 µM), the MIC50 (Staphylococcus aureus [30]) was 0.5 µg/mL (≈ 0.681 µM) and the MIC90 (Staphylococcus aureus [30]) was 32 µg/mL (≈ 43.6 µM). The MBC50 (Staphylococcus aureus [31]) was 4 µg/mL (≈ 5.45 µM), the MBC (Staphylococcus aureus [31]; Staphylococcus aureus, 24 h) was 1 µg/mL (≈ 1.36 µM) and the Activity [32] was 50%. The MIC50 [33] was 16 µg/mL (≈ 21.8 µM), the MIC90 [33] was 32 µg/mL (≈ 43.6 µM) and the Activity (Mammaliicoccus sciuri [34]) was 27%. For the same molecule, the MBC50 [35] was 32 µg/mL (≈ 43.6 µM), the MBC [35, 37] was 1 µg/mL (≈ 1.36 µM) and the Activity (Staphylococcus simulans [36]) was 50%.

From ChEMBL document CHEMBL1649231, “In vitro activities of panduratin A against clinical Staphylococcus strains” (2009)
